Assay results taken from article PMC4938767 (Structure (London, England : 1993), 2016).

What was measured:
hNaa60 1–184 = assay: Size-exclusion chromatography, dimer to monomer transition; parameters: species or system human; details: with Ac-CoA
[1] = test system: N-terminal acetyltransferase Naa50; details: ref Evjenth et al., 2012; cited from earlier work
other acetyltransferases = details: ref De Angelis et al., 1998; Thompson et al., 2001; cited from earlier work
[2] = DSF / purification stability of hNaa60 point mutants; details: for initial fluorescence (in words): vs hNaa60 WT; for stability on purification (in words): data not shown
[3] = test system: substrate polypeptide MKAV24; format: biochemical; details: for Wild-type efficiency (%): catalytic efficiency relative to hNaa60 WT; for Kcat/Km: hNaa60 variant, substrate peptide MKAV24, 50 mM HEPES pH 7.5, 100 mM NaCl, 2 mM EDTA, DTNB, 412 nm; for catalytic efficiency (in words): β3–β4 loop contact mutants; for reduction in catalytic efficiency: substrate MKAV24, compared to hNaa60 WT; for change in Km (in words): substrate MKAV24, vs hNaa60 WT
Procedure, shortened: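 Purified hNaa60 variants (His-SUMO tag cleaved, nickel-purified) with peptide and Ac-CoA in assay buffer, quenched with 3.2 M guanidinium-HCl/100 mM sodium phosphate pH 6.8. CoA detected with DTNB (2 mM final) at 412 nm, negative-control background subtracted. Thiophenolate quantified with ε = 13.7 × 103 M−1 cm−1. Rates taken in the linear phase and fitted for kinetic constants.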

## CC(=O)SCCNC(=O)CCNC(=O)[C@H](O)C(C)(C)COP(=O)(O)OP(=O)(O)OC[C@H]1O[C@@H](n2cnc3c(N)ncnc32)[C@H](O)[C@@H]1OP(=O)(O)O [Ac-CoA, acetyl CoA]
hNaa60 1–184
  elution of hNaa60 1–184 (oligomeric state, in words): elutes at a column volume corresponding to twice the theoretical size of the enzyme

## CCNC(=O)CCNC(=O)[C@H](O)C(C)(C)COP(=O)(O)OP(=O)(O)OC[C@H]1O[C@@H](n2cnc3c(N)ncnc32)[C@H](O)[C@@H]1OP(=O)(O)O [desulfoCoA]
[1]
  inhibitor type (Naa50): competitive inhibitor
Other acetyltransferases
  inhibitor type (other acetyltransferases): competitive inhibitor

## D81A: hNaa60 point mutant, β3–β4 loop contact
[2]; DSF
  destabilization compared to hNaa60 WT (in words): clearly destabilized compared to hNaa60 WT
  initial fluorescence (in words): higher initial fluorescence
[3]; substrate MKAV24
  Wild-type efficiency (%): 136.9%
  catalytic efficiency (in words): modest overall effect on catalytic efficiency
[3]
  Kcat/Km: 518 M⁻¹ s⁻¹

## H138A: hNaa60 point mutant, catalytic residue
[2]
  stability on purification (in words): unstable and could not be purified

## H138F: hNaa60 point mutant, catalytic residue
[2]
  stability on purification (in words): unstable and could not be purified

## I36A: hNaa60 point mutant, M1p hydrophobic pocket
[2]; DSF
  destabilization compared to hNaa60 WT (in words): did not show any signs of destabilization
[3]
  Kcat/Km: 60 M⁻¹ s⁻¹
  reduction in catalytic efficiency: ~6 fold
  change in Km (in words): small increase in Km

## I84A: hNaa60 point mutant, β3–β4 loop contact
[2]; DSF
  destabilization compared to hNaa60 WT (in words): clearly destabilized compared to hNaa60 WT
  initial fluorescence (in words): higher initial fluorescence
[3]; substrate MKAV24
  Wild-type efficiency (%): 200.4%
  catalytic efficiency (in words): modest overall effect on catalytic efficiency
[3]
  Kcat/Km: 758 M⁻¹ s⁻¹

## I167A: hNaa60 point mutant, M1p hydrophobic pocket
[3]; substrate MKAV24
  Wild-type efficiency (%): 33.3%
[3]
  Kcat/Km: 123 M⁻¹ s⁻¹
  reduction in catalytic efficiency: ~3 fold
  change in Km (in words): small increase in Km

## L140A: hNaa60 point mutant, M1p hydrophobic pocket
[3]; substrate MKAV24
  Wild-type efficiency (%): 56.0%
  catalytic efficiency (kcat/Km) as fold of hNaa60 WT: approximately 0.5 fold
[3]
  Kcat/Km: 210 M⁻¹ s⁻¹

## P35A/I36A/I167A: hNaa60 triple mutant
[3]; substrate MKAV24
  Wild-type efficiency (%): <10%
  catalytic activity (in words): not able to detect any catalytic activity

## P35A: hNaa60 point mutant, M1p hydrophobic pocket
[3]
  Kcat/Km: 60 M⁻¹ s⁻¹
  reduction in catalytic efficiency: ~6 fold
  change in Km (in words): small increase in Km

## WT: wild-type hNaa60 enzyme
[2]; DSF, apo hNaa60
  melting point (apo): 47.9 °C
[3]; substrate MKAV24
  Wild-type efficiency (%): 100%

## Y38A: hNaa60 point mutant, peptide anchoring residue
[3]; substrate MKAV24
  Wild-type efficiency (%): <10%
  catalytic activity (in words): complete loss of catalytic activity

## Y97F: hNaa60 point mutant, catalytic residue
[3]; substrate MKAV24
  Wild-type efficiency (%): <10%
  catalytic activity (in words): complete loss of catalytic activity

## Y164A: hNaa60 point mutant, β3–β4 loop contact
[3]; substrate MKAV24
  Wild-type efficiency (%): 141.7%
[3]
  Kcat/Km: 535 M⁻¹ s⁻¹

## Y164F: hNaa60 point mutant, β3–β4 loop contact
[2]; DSF
  destabilization compared to hNaa60 WT (in words): clearly destabilized compared to hNaa60 WT
[3]; substrate MKAV24
  Wild-type efficiency (%): 154.9%
[3]
  Kcat/Km: 585 M⁻¹ s⁻¹

## Y165F: hNaa60 point mutant, peptide anchoring residue
[3]; substrate MKAV24
  Wild-type efficiency (%): 24.4%
[3]
  Kcat/Km: 90 M⁻¹ s⁻¹
  reduction in catalytic efficiency: approximately 4 fold
